Sampled rows, rich in hits. Any-hit rate of the full collection: about 1.9%.
p47phox inh: p47phox (human) inhibition; inhibition, % at 24.7 µM; AID 1274; 220,000 compounds, 0.53% hits; p47phox/p22phox peptide binding, fluorescence polarization, 2 h; P14598;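 active = inhibition above about 30%, limit read from the data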
Target sequence (P14598 whole entry, looked up): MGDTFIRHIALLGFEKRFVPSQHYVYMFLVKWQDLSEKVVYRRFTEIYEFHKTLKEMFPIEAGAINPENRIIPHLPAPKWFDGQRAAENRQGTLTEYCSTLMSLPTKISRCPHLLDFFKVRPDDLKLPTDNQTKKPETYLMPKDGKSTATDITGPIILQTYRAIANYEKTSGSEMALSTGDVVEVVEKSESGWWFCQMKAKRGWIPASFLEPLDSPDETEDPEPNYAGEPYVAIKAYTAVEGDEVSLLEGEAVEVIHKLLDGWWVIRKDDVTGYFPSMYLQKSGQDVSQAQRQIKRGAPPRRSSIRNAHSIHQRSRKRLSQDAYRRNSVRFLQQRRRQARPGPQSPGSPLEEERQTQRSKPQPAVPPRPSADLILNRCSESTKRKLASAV
p-CIP stab down: compounds decreasing mouse p/CIP protein stability; F442A p/CIP-EGFP cells, EGFP fluorescence, 16 h; AID 1984; 290,000 compounds, 0.01% hits; decrease of EGFP signal, % at 10 µM; Q05BA5;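 active = EGFP signal decrease of at least 30% at 10 µM or well 3 SD below plate mean, unless failing retest; inactive = the rest, including hits failing retest or dose response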
Dynein transport: blocks dynein driven cargo transport along microtubules; 220,000 compounds, 0.47% hits; z-score, hits read low; 3617.4 mouse cells, GR-EGFP nuclear translocation imaging; test concentration mostly 20 µM; stimulated with dexamethasone, 1 µM; active compounds read low; AID 1381;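 active = plate z-score of nuclear minus cytoplasmic receptor signal below a set negative limit, without overly bright fluorescence or cell loss, cut at about -3.5 in these data, passing the limit was not always enough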;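 also: z-score of nuclear minus cytoplasmic ring GR-EGFP intensity difference per well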
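Buffer or medium: tet-free medium with charcoal-stripped serum / Also added: dexamethasone agonist, 1.0 µM final, for 30 min / Timing: induction 48 h, compound 1 h, agonist 30 min / Measured by: high-content fluorescence imaging after fixation / Read-out: nuclear-to-cytoplasmic GR-EGFP distribution per well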
RAM inhibit: inhibitors of the yeast RAM network | S. cerevisiae dse1pr::URA3 reporter, 5-FOA growth OD615, 2 d; analog-sensitive cbk1-as2 kinase mutant strain | inhibition, % at 50 µM | 190,000 compounds, 1.8% hits;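 active = inhibition above a set limit, 3 SD over mean compound inhibition, cut at about 8.4% in these data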;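 also: inhibition rescues growth on 5-FOA so higher OD means more RAM inhibition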
A number is an active result; 0 = inactive; - = not tested or not shown.

SMILES	p47phox inh	p-CIP stab down	Dynein transport	RAM inhibit
COc1ccc(CNc2ncccc2[N+](=O)[O-])cc1	-	0	-	-
O=C(O)CCc1ccc(-c2cccs2)n1CCc1ccccc1	0	0	0	9.5
CCN=C(Nc1ccc2c(c1)OCO2)SC1CC(=O)N(c2ccccc2F)C1=O (stereo not drawn)	42	0	0	0
COC(=O)CSc1nc2ccc(NC(=O)c3ccccc3C(=O)N3CCOCC3)cc2s1	0	0	0	9.1
COc1ccc(C(=O)Nc2ccc(C(=O)OCC(=O)c3ccccc3)cc2)cc1	0	0	0	0
O=C(Nc1ccc(Cl)cc1)NC1CCCC1Cc1ccco1 (stereo not drawn)	0	0	0	8.8
CCOC(=O)Nc1ccc(S(=O)(=O)NCc2ccccc2)cc1	38	0	0	0
Cc1cccc(OCC(=O)Nc2ccc3c(c2)nc(CCN2CCN(c4ccccn4)CC2)n3C)c1	-	0	-	-
O=C(OCC#CCSc1nc2ccccc2o1)c1cc2ccccc2o1	0	0	0	10
COCCNC(=O)C(c1ccc(C)o1)N(Cc1ccc(F)cc1)C(=O)Cn1nnc2ccccc21 (stereo not drawn)	0	0	0	0
Cc1cc2ccc(C)c(C)c2nc1SCC(=O)c1cccs1	0	0	0	8.6
OC1CCN(c2cc(-c3ccccc3)nc3cc(-c4ccc(F)cc4)nn23)CC1	0	0	0	9.6
COc1ccc(C(=O)CSc2nnc(-c3ccc(C)cc3)o2)cc1	0	0	0	0
CCn1cc(/C=C(\NC(=O)c2ccccc2Cl)C(=O)NCCN2CCOCC2)c2ccccc21	-	0	-	-
CC(C)c1nc2ccc(NC(=O)C3CCCCC3)cc2[nH]1	0	0	0	0
Cc1cc2nc(-c3ccc(SCC(=O)NC(C)C)nc3)[nH]c2cc1C	0	0	0	0
CC(C)(C)c1ccc(CSc2nnc(-c3ccccc3NC(=O)c3ccccc3)o2)cc1	0	0	0	0
O=c1[nH][nH]c(=S)n1-c1ccccc1C(F)(F)F	60.5	0	0	-
CCN(CC)S(=O)(=O)c1cccc(NC(=O)c2ccc(-n3nc(C)cc3C)cc2)c1	0	0	0	0
COc1cc(NC(=O)CNC(c2ccccc2)c2ccccc2)cc(OC)c1OC	-	0	-	-
C=CCNC(=S)N1CCN(CCN=CC2=C(O)CC(c3ccco3)CC2=O)CC1 (stereo not drawn)	35	0	0	0
Cc1ccc(S(=O)(=O)N2CCC(=O)N(C(COCc3ccccc3)Cc3ccccc3)CC2)cc1 (stereo not drawn)	0	0	0	0
COc1cc(Cl)nn(-c2ccccc2)c1=O	0	0	0	0
CCn1c(CN2CCOCC2)nnc1SCC(=O)Nc1cccc(C)c1	-	0	-	-
Cc1cc(NS(=O)(=O)c2ccc(NC(=O)C(C)Oc3ccc4c(C)cc(=O)oc4c3)cc2)no1 (stereo not drawn)	0	0	0	10
SMILES	p47phox inh	p-CIP stab down	Dynein transport	RAM inhibit
CCN(CC)C(=O)COc1ccc2c3c(c(=O)oc2c1C)CCCC3	-	0	-	-
O=[N+]([O-])c1cccc2ccc(/C=C/c3ccc(C(F)(F)F)cc3)nc12	0	0	0	10.3
COc1ccccc1Oc1nc2c(c(=O)n(Cc3ccccc3F)c(=O)n2C)n1C	0	0	0	10
Cc1ccc(NC(=O)c2cc(-c3ccccc3)nn2-c2ccccc2)cc1	0	0	0	0
COCCCNC1=C(Cl)C(=O)c2ccccc2C1=O	0	0	0	-
COc1ccc(NC(=O)/C(Cl)=C(/Cl)S(=O)Cc2ccccc2Cl)cn1 (stereo not drawn)	0	0	-5	0
CCc1cccc(NC(=O)CCS(=O)(=O)c2ccc(Br)cc2)c1	-	0	-	-
COc1ccccc1N1C(C)=CC(=C(C#N)c2nc3ccccc3s2)C=C1C	0	0	0	8.5
CC(=O)c1cccc(NC(=O)Nc2ccc3c(c2)N(C)C(=O)CS3)c1	0	0	0	8.5
CCc1cc(C(=O)c2ccc(C)cc2)c(NC(=O)CCl)s1	0	0	0	9.2
O=C(NC1CCCCC1)C(c1ccc(F)cc1)N(Cc1ccccc1)C(=O)CN1C(=O)c2ccccc2S1(=O)=O (stereo not drawn)	0	0	0	0
O=C(CSc1nnc(Cc2cc(=O)[nH]c(=O)[nH]2)n1-c1ccc(Cl)cc1)N1CCc2ccccc21	0	0	0	0
N#CC1=C(N)OC2=C(CN(Cc3ccccc3)C/C2=C\c2cccnc2)C1c1cccnc1 (stereo not drawn)	123.1	0	0	0
